How the values were obtained:
[1] = system: JURKAT; experiment: Hoechst 33342 nuclear morphological analysis of apoptosis; type: cell-based; conditions: Homo sapiens, 24 h, read-out: AP50 (50% induction of apoptosis), Hoechst 33342 staining (Hoe)
How it was run: (§1)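 Seeded at 0.5 x 10⁶ cells/well in 12-well plates and treated 24 h. Cells were pelleted (400 g, 5 min, 4 °C), washed in PBS, fixed in 4% paraformaldehyde, cytospun, air-dried, then stained with 10 μg/ml Hoechst 33342 for 10 min in the dark. Fluorescence microscopy: 200 cells counted, scored by condensed/intense nuclei, shrinkage, blebbing and apoptotic bodies. % apoptotic nuclei calculated. AP50 = concentration giving 50% apoptotic cells.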

[2] = system: THP-1; experiment: NucView caspase 3 activity assay by flow cytometry; type: cell-based, human; conditions: for EC50: Homo sapiens, THP-1, 24 h, read-out: AP50 (50% induction of apoptosis), Caspase 3 activity assay (C3); for The lowest dose of polyphenols at which there was a significant induction of apoptosis compared to the vehicle control: THP-1, caspase 3 activity, 24 h, p<0.05
How it was run: (§2)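 Seeded at 0.5 x 10⁶ cells/well and treated 24 h, with series of 0–50 or 0–250 µM depending on compound. Normalized to vehicle (0% apoptosis). Mean ± STD, three independent experiments in triplicate. One-way ANOVA/Tukey, p<0.05. AP50 = concentration giving 50% apoptotic cells.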

[3] = system: THP-1; experiment: Cell cycle analysis, propidium iodide flow cytometry; type: cell-based, human; conditions: THP-1, IC50 dose, 24 h; vehicle control G0/G1 = 42.3%
How it was run: (§3)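 Seeded at 0.5 x 10^6 cells per well in 12-well plates and treated 24 h at the IC50 concentration of each test compound from CellTiter-Glo. Cells were pelleted (400 g, 5 min), PBS-washed and fixed in 80% ethanol overnight at -20 °C. Staining used 50 µg/mL PI plus RNase overnight at 4 °C.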

[4] = system: non-tumor cells (CD34+); experiment: NucView caspase 3 activity assay by flow cytometry; type: cell-based; conditions: 24 h; for EC50: read-out: AP50 (50% induction of apoptosis), Caspase 3 activity assay (C3); for The lowest dose of polyphenols at which there was a significant induction of apoptosis compared to the vehicle control: CD34+ non-tumour control cells, caspase 3 activity, p<0.05
[5] = system: HL60; experiment: NucView caspase 3 activity assay by flow cytometry; type: cell-based, human; conditions: for The lowest dose of polyphenols at which there was a significant induction of apoptosis compared to the vehicle control: HL60, caspase 3 activity, 24 h, p<0.05; for EC50: Homo sapiens, HL-60, 24 h, read-out: AP50 (50% induction of apoptosis), Caspase 3 activity assay (C3)
How it was run: as §2

[6] = system: JURKAT; experiment: NucView caspase 3 activity assay by flow cytometry; type: cell-based, human; conditions: 24 h; for EC50: Homo sapiens, Jurkat, read-out: AP50 (50% induction of apoptosis), Caspase 3 activity assay (C3); for The lowest dose of polyphenols at which there was a significant induction of apoptosis compared to the vehicle control: JURKAT, caspase 3 activity, p<0.05
How it was run: as §2

[7] = system: KG1a; experiment: Hoechst 33342 nuclear morphological analysis of apoptosis; type: cell-based; conditions: Homo sapiens, KG-1a, 24 h, read-out: AP50 (50% induction of apoptosis), Hoechst 33342 staining (Hoe)
How it was run: as §1

[8] = system: K562; experiment: as above; type: cell-based; conditions: Homo sapiens, K562, 24 h, read-out: AP50 (50% induction of apoptosis), Hoechst 33342 staining (Hoe)
How it was run: as §1

[9] = system: K562; experiment: CellTiter-Glo luminescent cell viability assay; type: cell-based, human; conditions: K562, 24 h, doses 0, 2, 10, 50, 250, 500 µM, p<0.05
How it was run: (§4)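 Cells grown in RPMI 1640 with 10% FBS, 1.5 mM L-glutamine and penicillin/streptomycin at 37 °C, 5% CO2. Seeded at 2.5 x 10³ cells/well and exposed 24 h to ethanol-dissolved test compound (0, 2, 10, 50, 250, 500 µM) with 0.1% ethanol vehicle. ATP luminescence normalized to vehicle (100%). IC50 taken from linear regression. Lowest significant dose set by one-way ANOVA/Tukey, p<0.05. Triplicates, three independent experiments.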

[10] = system: CCRF-CEM; experiment: NucView caspase 3 activity assay by flow cytometry; type: cell-based, human; conditions: 24 h; for EC50: Homo sapiens, read-out: AP50 (50% induction of apoptosis), Caspase 3 activity assay (C3); for The lowest dose of polyphenols at which there was a significant induction of apoptosis compared to the vehicle control: caspase 3 activity, p<0.05
How it was run: as §2

[11] = system: U937; experiment: Cell cycle analysis, propidium iodide flow cytometry; type: cell-based, human; conditions: U937, IC50 dose, 24 h
How it was run: as §3

[12] = system: KG1a; experiment: NucView caspase 3 activity assay by flow cytometry; type: cell-based, human; conditions: 24 h; for EC50: Homo sapiens, KG-1a, read-out: AP50 (50% induction of apoptosis), Caspase 3 activity assay (C3); for The lowest dose of polyphenols at which there was a significant induction of apoptosis compared to the vehicle control: KG1a, caspase 3 activity, p<0.05
How it was run: as §2

[13] = system: K562; experiment: NucView caspase 3 activity assay by flow cytometry; type: cell-based, human; conditions: for EC50: Homo sapiens, K562, 24 h, read-out: AP50 (50% induction of apoptosis), Caspase 3 activity assay (C3); for The lowest dose of polyphenols at which there was a significant induction of apoptosis compared to the vehicle control: K562, caspase 3 activity, 24 h, p<0.05
How it was run: as §2

[14] = system: U937; experiment: CellTiter-Glo luminescent cell viability assay; type: cell-based, human; conditions: U937, 24 h, doses 0, 2, 10, 50, 250, 500 µM, p<0.05
How it was run: as §4

[15] = system: HL60; experiment: Hoechst 33342 nuclear morphological analysis of apoptosis; type: cell-based; conditions: Homo sapiens, HL-60, 24 h, read-out: AP50 (50% induction of apoptosis), Hoechst 33342 staining (Hoe)
How it was run: as §1

[16] = system: K562; experiment: Cell cycle analysis, propidium iodide flow cytometry; type: cell-based, human; conditions: K562, IC50 dose, 24 h; vehicle control G0/G1 = 53.7%
How it was run: as §3

[17] = system: KG1a; experiment: CellTiter-Glo luminescent cell viability assay; type: cell-based, human; conditions: 24 h; for IC50: Homo sapiens, KG-1a, read-out: IC50 (50% inhibition of cellular proliferation); for The lowest dose of polyphenols at which there was a significant inhibition of cell proliferation compared to the vehicle control: KG1a, doses 0, 2, 10, 50, 250, 500 µM, p<0.05
How it was run: as §4

[18] = system: MOLT-3; experiment: Hoechst 33342 nuclear morphological analysis of apoptosis; type: cell-based; conditions: Homo sapiens, MOLT-3, 24 h, read-out: AP50 (50% induction of apoptosis), Hoechst 33342 staining (Hoe)
How it was run: as §1

[19] = system: KG1a; experiment: Cell cycle analysis, propidium iodide flow cytometry; type: cell-based, human; conditions: IC50 dose, 24 h, vehicle control G0/G1 = 44.6%
How it was run: as §3

[20] = system: non-tumor progenitor cells (CD34+); experiment: Cell cycle analysis, propidium iodide flow cytometry; type: cell-based; conditions: 24 h, within the IC50 ranges used to treat the leukemic cell lines
[21] = system: THP-1; experiment: Hoechst 33342 nuclear morphological analysis of apoptosis; type: cell-based; conditions: Homo sapiens, THP-1, 24 h, read-out: AP50 (50% induction of apoptosis), Hoechst 33342 staining (Hoe)
How it was run: as §1

[22] = system: CCRF-CEM; experiment: Cell cycle analysis, propidium iodide flow cytometry; type: cell-based, human; conditions: IC50 dose, 24 h
How it was run: as §3

[23] = system: U937; experiment: Hoechst 33342 nuclear morphological analysis of apoptosis; type: cell-based; conditions: Homo sapiens, U-937, 24 h, read-out: AP50 (50% induction of apoptosis), Hoechst 33342 staining (Hoe)
How it was run: as §1

[24] = system: MOLT-3; experiment: CellTiter-Glo luminescent cell viability assay; type: cell-based, human; conditions: MOLT-3, 24 h, doses 0, 2, 10, 50, 250, 500 µM, p<0.05
How it was run: as §4

Row | SMILES | EC50 [1] | EC50 [2] | The lowest dose of polyphenols at which there was a significant induction of apoptosis compared to the vehicle control [2] | Percentage of cells in G0/G1 phase of cell cycle (significant accumulation) [3] | EC50 [4] | The lowest dose of polyphenols at which there was a significant induction of apoptosis compared to the vehicle control [4] | The lowest dose of polyphenols at which there was a significant induction of apoptosis compared to the vehicle control [5] | EC50 [5] | EC50 [6] | The lowest dose of polyphenols at which there was a significant induction of apoptosis compared to the vehicle control [6] | EC50 [7] | EC50 [8] | The lowest dose of polyphenols at which there was a significant inhibition of cell proliferation compared to the vehicle control [9] | EC50 [10] | The lowest dose of polyphenols at which there was a significant induction of apoptosis compared to the vehicle control [10] | EC50 [12] | The lowest dose of polyphenols at which there was a significant induction of apoptosis compared to the vehicle control [12] | EC50 [13] | The lowest dose of polyphenols at which there was a significant induction of apoptosis compared to the vehicle control [13] | The lowest dose of polyphenols at which there was a significant inhibition of cell proliferation compared to the vehicle control [14] | other results
1 | Cc1cc(O)c2c(c1)C(=O)c1cc(O)cc(O)c1C2=O [Emodin] | 9 µM | 7.8 µM | 2 µM | G0/G1= 50.8% | > 10 µM | 10 µM | 10 µM | 8.5 µM | 2 µM | 2 µM | > 500 µM | > 500 µM | 2 µM | > 10 µM | 10 µM | > 10 µM | 2 µM | > 10 µM | 2 µM | 2 µM | Percentage of cells in G0/G1 phase of cell cycle (significant accumulation) ([11]; vehicle control G0/G1 = 44.03%): G0/G1 =60%; EC50 [15]: 6 µM; Percentage of cells in G0/G1 phase of cell cycle (significant accumulation) [16]: G0/G1 =66%; IC50 [17]: 15 µM; The lowest dose of polyphenols at which there was a significant inhibition of cell proliferation compared to the vehicle control [17]: 2 µM; EC50 [18]: 9 µM; Percentage of cells in G0/G1 phase of cell cycle (significant accumulation) [19]: G0/G1 =52.9%; Cell cycle arrest in non-tumour control cells [20]: No Arrest <50µM; EC50 [21]: 10 µM; Percentage of cells in G0/G1 phase of cell cycle (significant accumulation) ([22]; vehicle control G0/G1 = 41.9%): G0/G1 =50%; EC50 [23]: 27 µM; The lowest dose of polyphenols at which there was a significant inhibition of cell proliferation compared to the vehicle control [24]: 2 µM
2 | O=c1c(O)c(-c2ccc(O)c(O)c2)oc2cc(O)cc(O)c12 [Quercetin] | 25 µM | > 50 µM | 10 µM | G0/G1 =52% | > 50 µM | 50 µM | 10 µM | 50 µM | 19 µM | 2 µM | 125 µM | 205 µM | 2 µM | 50 µM | 2 µM | > 50 µM | 10 µM | > 50 µM | 10 µM | 2 µM | Percentage of cells in G2/M phase of cell cycle (significant accumulation) ([11]; vehicle control G2/M = 19.1%): G2/M =25%; EC50 [15]: 50 µM; Percentage of cells in G0/G1 phase of cell cycle (significant accumulation) [16]: G0/G1=60%; IC50 [17]: 155 µM; The lowest dose of polyphenols at which there was a significant inhibition of cell proliferation compared to the vehicle control [17]: 10 µM; EC50 [18]: 50 µM; Percentage of cells in G0/G1 phase of cell cycle (significant accumulation) [19]: G0/G1=52%; Cell cycle arrest in non-tumour control cells [20]: No Arrest <50µM; EC50 [21]: > 500 µM; Percentage of cells in S phase of cell cycle (significant accumulation) ([22]; vehicle control S = 47.2%): S = 51.4%; EC50 [23]: 50 µM; The lowest dose of polyphenols at which there was a significant inhibition of cell proliferation compared to the vehicle control [24]: 2 µM

— article PMC3873039 (Anti-Cancer Agents in Medicinal Chemistry, 2013)
